Source: ChEMBL document CHEMBL1135976, “Antimalarial activity of yingzhaosu A analogues” (J Med Chem, 2002)

What was measured:
FM3A [1] = test: Percent inhibition of growth against mouse mammary FM3A cells; type: cell-based; parameters: concentration or dose not given beside the values
Summary of the method: (§1)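 Mouse mammary tumor FM3A cells in culture served as the mammalian cytotoxicity counterscreen. EC50 was determined; where no activity was found at 10 μM, percent growth inhibition at that concentration was given.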

FM3A [2] = test: Effective concentration against mouse mammary FM3A cells; type: ADME, cell-based; summary of the method: as §1
[3] = Selectivity as the ratio of EC50 value for FM3A cells to that of Plasmodium falciparum.; type: functional
Summary of the method: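 Selectivity was taken as the mean EC50 in FM3A cells divided by the mean EC50 against P. falciparum FCR-3.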

Plasmodium falciparum = test: In vitro antimalarial activity against Plasmodium falciparum; type: functional, organism-based
Summary of the method: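 Chloroquine-sensitive P. falciparum FCR-3 strain cultured in vitro. EC50 was determined.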

Plasmodium berghei = test: Antimalarial activity against Plasmodium berghei infected mice (Mus musculus) after intramuscular administration at a dose 100 mg/kg/day; type: ADME, organism-based; parameters: route intramuscular; settings: im
Summary of the method: (§2)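 P. berghei NK 65 strain in mice, five per group. Compounds in olive oil were given ip or im once daily on days 0–3, starting on the day of infection. Parasitemia was read on day 4 from Giemsa-stained tail blood smears, counting 1×10^4 erythrocytes per film, and suppression calculated against DMSO sham-treated infected controls. Survival was recorded in days. Values are means of five mice, one test.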

Mus musculus [4] = test: Mice survival days reported after intraperitoneal administration; type: ADME, organism-based; settings: in vivo, ip; summary of the method: as §2
Mus musculus [5] = test: Mice survival days reported after intramuscular administration; type: ADME, organism-based; settings: in vivo, im; summary of the method: as §2

SMILES	Inhibition (FM3A [1]) [%]	EC50 (FM3A [2]) [µM]	Selectivity [3]	EC50 (Plasmodium falciparum) [µM]	inhibition at 100 mg/kg (Plasmodium berghei) [%]	Survival (Mus musculus [4]) [days]	Survival (Mus musculus [5]) [days]
CC12CCC[C@H](C1)C(C)(CI)O2 (some centres not stated)	0	> 48	>48	1	–	–	–
COC12CCC[C@@H](C1)C(I)C(C)(C)OO2 (some centres not stated)	10	> 64	>4	15	–	–	–
CCOC(=O)C(I)C12CCCC(C1)C(C)(C)OO2 (configuration not stated)	–	3.1	282	0.011	80	6.5	9.8
CC1(C)OOC2(CI)CCCC1C2 (configuration not stated)	–	68	1700	0.04	99	7	9.6
COC12C[C@H](CC[C@@H]1C)C(C)(CI)OO2 (some centres not stated)	8	> 54	>27	2	–	–	–
COC12CCC[C@H](CC(C)(CI)OO1)C2 (some centres not stated)	6	> 80	>32	2.5	–	–	–
CC12CCC[C@@H](C1)C(C)(CI)OO2 (some centres not stated)	10	> 84	>6462	0.013	–	–	–
CC1(CI)C[C@H]2CCCCC2O1 (some centres not stated)	34	> 210	>2	120	–	–	–
COC12CCC[C@@H](C1)C(C)(CI)OO2 (some centres not stated)	19	> 70	>41	1.7	–	–	–
CC1(C)OC2(CI)CCCC1C2 (configuration not stated)	10	> 84	>14	5.8	–	–	–
CC1(CI)C[C@H]2CCCC(C2)OO1 (some centres not stated)	47	> 96	>32	3	–	–	–
CC1(CI)C[C@H]2CCCC[C@@H]2OO1 (relative stereo)	–	66	44	1.5	–	–	–
C[C@@H]1CC[C@H]2[C@@H](C)C(=O)O[C@@H]3O[C@@]4(C)CC[C@@H]1[C@]32OO4 [ARTEMISININ]	–	–	1000	–	–	–	–
